From ChEMBL document CHEMBL1131323, “Inhibition of membrane-type 1 matrix metalloproteinase by hydroxamate inhibitors: an examination of the subsite pocket” (J Med Chem, 1998)
pIC50: −log10 of the molar value. One block for each molecule: values may come before it.

How the values were obtained:
[1] = molecular target: Matrix metalloproteinase-14 (Homo sapiens, UniProt P50281); assay: Activity against deletion mutant of MT1-MMP lacking the transmembrane domain (deltaMT1)
[2] = molecular target: 72 kDa type IV collagenase (Homo sapiens, UniProt P08253); assay: Activity against Matrix metalloprotease-2 (MMP-2).
[3] = molecular target: Stromelysin-1 (Homo sapiens, UniProt P08254); assay: Activity against Matrix metalloprotease-3 (MMP-3).
Summary of the method: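 MMP-3 purified from human fibroblast culture medium, used at 0.3 U/mL. Substrate was radiolabeled proteoglycan entrapped in polyacrylamide particles (3.5 mg dry beads). IC50 values read from dose-dependent inhibition curves.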

[4] = molecular target: T1, Interstitial collagenase (Homo sapiens, UniProt P03956); assay: Activity against Matrix metalloprotease-1 (MMP-1).
T1 sequence (P03956 whole entry): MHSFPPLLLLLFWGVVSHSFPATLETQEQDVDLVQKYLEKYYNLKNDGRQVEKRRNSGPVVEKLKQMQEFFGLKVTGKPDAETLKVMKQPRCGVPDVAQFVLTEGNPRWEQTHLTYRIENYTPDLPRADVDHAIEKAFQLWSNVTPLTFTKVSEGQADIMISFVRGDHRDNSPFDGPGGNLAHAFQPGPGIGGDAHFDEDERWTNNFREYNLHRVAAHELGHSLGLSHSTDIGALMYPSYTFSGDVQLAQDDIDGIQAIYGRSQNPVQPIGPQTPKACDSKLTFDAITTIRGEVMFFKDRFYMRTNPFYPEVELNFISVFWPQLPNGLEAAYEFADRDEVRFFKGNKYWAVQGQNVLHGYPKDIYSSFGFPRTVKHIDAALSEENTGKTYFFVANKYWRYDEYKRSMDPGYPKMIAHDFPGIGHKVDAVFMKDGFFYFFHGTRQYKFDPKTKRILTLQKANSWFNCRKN

[5] = molecular target: Matrix metalloproteinase-9 (Homo sapiens, UniProt P14780); assay: Activity against Matrix metalloprotease-9 (MMP-9).
Sequence of Matrix metalloproteinase-9 (P14780 whole entry): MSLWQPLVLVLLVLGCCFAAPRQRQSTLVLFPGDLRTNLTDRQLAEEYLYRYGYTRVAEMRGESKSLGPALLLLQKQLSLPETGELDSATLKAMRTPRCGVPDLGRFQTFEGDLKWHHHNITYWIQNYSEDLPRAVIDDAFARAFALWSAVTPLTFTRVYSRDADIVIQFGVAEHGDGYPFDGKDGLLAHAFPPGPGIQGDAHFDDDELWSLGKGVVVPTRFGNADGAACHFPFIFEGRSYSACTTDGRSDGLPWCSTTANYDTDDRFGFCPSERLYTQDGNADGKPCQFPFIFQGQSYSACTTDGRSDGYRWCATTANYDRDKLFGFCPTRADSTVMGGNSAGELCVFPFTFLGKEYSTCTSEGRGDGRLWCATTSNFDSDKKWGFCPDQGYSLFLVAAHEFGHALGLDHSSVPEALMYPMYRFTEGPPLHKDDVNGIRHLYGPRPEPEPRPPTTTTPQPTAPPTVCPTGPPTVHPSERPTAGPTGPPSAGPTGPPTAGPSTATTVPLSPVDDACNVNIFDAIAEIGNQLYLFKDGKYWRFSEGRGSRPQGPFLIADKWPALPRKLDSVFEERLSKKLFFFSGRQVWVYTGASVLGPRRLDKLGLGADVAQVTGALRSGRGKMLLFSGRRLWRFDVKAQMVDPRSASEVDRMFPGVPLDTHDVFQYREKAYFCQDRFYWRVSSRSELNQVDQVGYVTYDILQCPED

Sequence of 72 kDa type IV collagenase (P08253 whole entry): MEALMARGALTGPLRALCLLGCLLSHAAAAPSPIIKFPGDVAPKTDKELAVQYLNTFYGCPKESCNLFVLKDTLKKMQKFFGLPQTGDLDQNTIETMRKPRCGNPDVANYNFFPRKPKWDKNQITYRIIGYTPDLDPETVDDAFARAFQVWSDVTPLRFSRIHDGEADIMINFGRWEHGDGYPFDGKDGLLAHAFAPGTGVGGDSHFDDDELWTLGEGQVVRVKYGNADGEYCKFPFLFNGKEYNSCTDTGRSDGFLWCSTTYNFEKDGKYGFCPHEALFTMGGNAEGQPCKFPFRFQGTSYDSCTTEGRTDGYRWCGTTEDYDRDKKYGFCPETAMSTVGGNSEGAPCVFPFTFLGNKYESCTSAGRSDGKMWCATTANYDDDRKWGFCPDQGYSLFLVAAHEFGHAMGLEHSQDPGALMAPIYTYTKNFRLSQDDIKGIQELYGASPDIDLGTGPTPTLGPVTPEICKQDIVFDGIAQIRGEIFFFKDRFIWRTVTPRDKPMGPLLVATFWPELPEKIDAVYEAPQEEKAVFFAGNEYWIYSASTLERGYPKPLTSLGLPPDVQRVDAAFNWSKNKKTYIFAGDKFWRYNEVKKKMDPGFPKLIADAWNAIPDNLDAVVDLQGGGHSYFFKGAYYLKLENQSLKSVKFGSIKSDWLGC
Sequence of Stromelysin-1 (P08254 whole entry): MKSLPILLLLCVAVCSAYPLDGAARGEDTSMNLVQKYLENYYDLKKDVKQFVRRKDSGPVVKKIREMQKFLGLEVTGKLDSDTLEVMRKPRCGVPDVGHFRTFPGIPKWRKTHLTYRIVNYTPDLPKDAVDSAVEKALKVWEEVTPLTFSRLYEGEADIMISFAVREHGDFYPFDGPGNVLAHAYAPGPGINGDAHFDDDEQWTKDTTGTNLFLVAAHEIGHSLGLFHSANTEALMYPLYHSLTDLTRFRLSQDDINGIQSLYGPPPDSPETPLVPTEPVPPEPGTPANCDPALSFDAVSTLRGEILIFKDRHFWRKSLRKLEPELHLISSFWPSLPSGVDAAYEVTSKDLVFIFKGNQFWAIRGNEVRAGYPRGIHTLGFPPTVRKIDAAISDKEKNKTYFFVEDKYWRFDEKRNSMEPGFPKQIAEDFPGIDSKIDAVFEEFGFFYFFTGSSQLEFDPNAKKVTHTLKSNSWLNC

Structure (SMILES): CNC(=O)[C@@H](NC(=O)C(CC(C)C)C(O)C(=O)NO)C(C)(C)C (single isomer, unassigned)
pIC50 [1]: 8.74

Structure (SMILES): CNC(=O)[C@@H](NC(=O)[C@@H](CC(=O)NO)CC(C)C)C1CCCCC1
pIC50 [2]: 8.08
pIC50 [1]: 8.64
pIC50 [3]: 8.64
pIC50 [4]: 8.27
pIC50 [5]: 8.30

Structure (SMILES): CCCCCCCCC[C@H](CC(=O)NO)C(=O)N[C@H](C(=O)NC)c1ccccc1
pIC50 [2]: 8.80
pIC50 [1]: 7.75
pIC50 [3]: 7.00
pIC50 [4]: 7.05
pIC50 [5]: 9.70

Structure (SMILES): CNC(=O)[C@@H](NC(=O)[C@@H](CC(=O)NO)CC(C)C)C(C)(C)C [RO-319790]
pIC50 [2]: 8.13
pIC50 [1]: 8.72
pIC50 [4]: 8.52
pIC50 [5]: 7.92

Structure (SMILES): CNC(=O)[C@H](Cc1c[nH]c2ccccc12)NC(=O)[C@@H](CC(=O)NO)CC(C)C [ILOMASTAT]
pIC50 [1]: 7.87
pIC50 [3]: 8.72

Structure (SMILES): CNC(=O)[C@@H](NC(=O)[C@H](CCCc1ccccc1)CC(=O)NO)C(C)(C)C
pIC50 [1]: 8.72
pIC50 [5]: 8.89

Structure (SMILES): CNC(=O)[C@@H](NC(=O)[C@H](CCCc1ccccc1)CC(=O)NO)c1ccccc1
pIC50 [2]: 8.49
pIC50 [1]: 8.07
pIC50 [3]: 8.02
pIC50 [4]: 7.05
pIC50 [5]: 8.48

Structure (SMILES): CNC(=O)[C@@H](NC(=O)[C@H](CCCc1ccccc1)CC(=O)NO)C(C)C
pIC50 [1]: 8.60
pIC50 [4]: 7.03
pIC50 [5]: 8.55

Further lines, results first:

pIC50 [2]: 7.33
pIC50 [1]: 6.98
pIC50 [3]: 7.77
pIC50 [4]: 7.04
pIC50 [5]: 7.96
Structure (SMILES): CNC(=O)[C@@H](NC(=O)[C@H](CCc1ccccc1)CC(=O)NO)c1ccccc1

pIC50 [1]: 8.52
pIC50 [5]: 9.70
Structure (SMILES): CNC(=O)[C@H](Cc1ccccc1)NC(=O)[C@H](CC(C)C)[C@H](CSc1cccs1)C(=O)NO [BATIMASTAT]

pIC50 [2]: 8.12
pIC50 [1]: 7.25
pIC50 [3]: 8.72
pIC50 [4]: 8.52
pIC50 [5]: 8.41
Structure (SMILES): CNC(=O)[C@@H](NC(=O)[C@H](CC(C)C)[C@H](C)C(=O)NO)c1ccccc1

pIC50 [1]: 7.14
pIC50 [3]: 7.21
pIC50 [4]: 8.46
pIC50 [5]: 7.35
Structure (SMILES): CNC(=O)[C@@H](NC(=O)[C@H](CC(C)C)[C@H](CN1CCOCC1)C(=O)NO)c1ccccc1

pIC50 [2]: 7.37
pIC50 [1]: 7.71
pIC50 [3]: 8.36
pIC50 [4]: 7.82
pIC50 [5]: 7.85
Structure (SMILES): CNC(=O)[C@@H](NC(=O)[C@@H](CC(=O)NO)CC(C)C)c1ccccc1

pIC50 [1]: 7.89
pIC50 [4]: 8.54
pIC50 [5]: 9.05
Structure (SMILES): CNC(=O)[C@@H](NC(=O)[C@H](CC(C)C)[C@H](C)C(=O)NO)C1CCCCC1

pIC50 [2]: 9.52
pIC50 [1]: 8.68
pIC50 [3]: 9.22
pIC50 [4]: 9.52
pIC50 [5]: 9.52
Structure (SMILES): CNC(=O)[C@H](Cc1cccc2c1CCCC2)NC(=O)[C@H](CC(C)C)[C@H](C)C(=O)NO
